Laboratory results: ChEMBL document CHEMBL1127788, “Iodinated 2-aminotetralins and 3-amino-1-benzopyrans: ligands for dopamine D2 and D3 receptors” (J Med Chem, 1994)

Columns and labels:
D(2) dopamine receptor [1] = biological target: T1, D(2) dopamine receptor (Homo sapiens, UniProt P14416); test: Tested for the inhibitory activity against Dopamine D2 receptor in infected Sf9 cells; assay type: cell-based
Outline: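 Membranes from Sf9 cells infected with AcMNPVrD2 baculovirus (non-G-protein coupled, low-affinity D2). Drugs up to 10^-5 M displace 0.1 nM [125I]-NCQ298 in 50 mM Tris pH 7.4, 120 mM NaCl, protease inhibitors, BSA 1 mg/mL. Incubation 30 min at 37 °C, filtration, gamma counting. Nonspecific binding with 10 μM (+)-butaclamol or 1 μM 7-OH-DPAT. Ki by nonlinear least-squares fitting.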

D(2) dopamine receptor [2] = biological target: T1, D(2) dopamine receptor; test: Tested for the inhibitory activity against D2H (high-affinity states) receptor in infected HEK 293 cells.; assay type: cell-based, HEK293
Outline: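 Competition binding on membranes of HEK293 cells expressing dopamine D2 receptors in high-affinity (G-protein coupled) states. Radioligand [125I]-R-(+)-trans-7-OH-PIPAT. […] Ki from iterative nonlinear least-squares curve fitting.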

[3] = biological target: T2, Sigma non-opioid intracellular receptor 1 (Rattus norvegicus, UniProt Q9R0C9); test: Tested for the inhibitory activity against sigma receptor rat cerebellar
T2 sequence (Q9R0C9 whole entry): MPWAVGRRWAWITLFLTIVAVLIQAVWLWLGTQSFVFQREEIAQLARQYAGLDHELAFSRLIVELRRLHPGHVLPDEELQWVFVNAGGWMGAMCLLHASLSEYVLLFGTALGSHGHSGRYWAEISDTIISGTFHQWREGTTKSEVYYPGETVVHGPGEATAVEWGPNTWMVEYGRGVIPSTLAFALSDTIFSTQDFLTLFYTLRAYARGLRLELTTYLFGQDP
Outline: (§1)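 Rat cerebellar homogenate (65–75 μg) with 0.3–0.5 nM [125I]-S-(-)-trans-7-OH-PIPAT plus 15 nM spiperone and varying inhibitor, 20 min at 25 °C. Nonspecific binding: 10 μM haloperidol. Vacuum filtration through PEI-presoaked glass fiber filters, washed with ice-cold 50 mM Tris-HCl pH 7.4.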

D(3) dopamine receptor = D(3) dopamine receptor (Homo sapiens, UniProt P35462); test: Tested for the inhibitory activity against Dopamine D3 receptor in infected Sf9 cells; assay type: cell-based
Sequence of D(3) dopamine receptor (P35462 whole entry): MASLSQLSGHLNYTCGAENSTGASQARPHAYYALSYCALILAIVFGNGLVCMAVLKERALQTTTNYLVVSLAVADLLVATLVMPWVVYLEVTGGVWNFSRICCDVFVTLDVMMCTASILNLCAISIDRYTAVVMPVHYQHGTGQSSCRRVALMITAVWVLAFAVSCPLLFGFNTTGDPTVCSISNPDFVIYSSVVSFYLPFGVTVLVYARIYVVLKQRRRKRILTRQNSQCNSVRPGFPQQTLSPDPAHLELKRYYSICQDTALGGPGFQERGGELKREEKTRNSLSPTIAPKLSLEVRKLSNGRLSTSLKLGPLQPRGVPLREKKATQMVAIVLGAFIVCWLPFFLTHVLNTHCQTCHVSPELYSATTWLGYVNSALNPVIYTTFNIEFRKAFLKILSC
Outline: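 Membranes from Sf9 cells infected with AcMNPVrD3, in 50 mM Tris pH 7.4 with 120 mM NaCl, protease inhibitors and BSA 1 mg/mL. Nonspecific binding: 10 μM (+)butaclamol or 1 μM 7-OH-DPAT. Filtration onto PEI-soaked glass fiber, γ counting, LIGAND nonlinear fit.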

[4] = biological target: T3, 5-hydroxytryptamine receptor 1A (Rattus norvegicus, UniProt P19327); test: Tested for the inhibitory activity against 5-hydroxytryptamine 1A receptor in rat hippocampal; assay type: tissue-based, Hippocampus
T3 sequence (P19327 whole entry): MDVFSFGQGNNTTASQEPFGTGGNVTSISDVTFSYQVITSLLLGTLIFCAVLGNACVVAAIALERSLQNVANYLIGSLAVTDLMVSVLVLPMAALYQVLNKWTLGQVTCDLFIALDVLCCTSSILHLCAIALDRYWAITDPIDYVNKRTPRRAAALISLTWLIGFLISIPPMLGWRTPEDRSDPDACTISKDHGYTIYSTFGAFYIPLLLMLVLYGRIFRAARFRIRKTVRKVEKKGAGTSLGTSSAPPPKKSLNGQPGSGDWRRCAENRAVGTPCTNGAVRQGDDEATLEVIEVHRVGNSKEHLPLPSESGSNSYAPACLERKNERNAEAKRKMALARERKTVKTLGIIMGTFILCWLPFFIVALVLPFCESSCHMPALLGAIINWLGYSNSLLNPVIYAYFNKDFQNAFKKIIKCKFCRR
Outline: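 Rat hippocampal homogenate in ice-cold 50 mM Tris-HCl pH 7.4, spun at 20000g for 20 min. Pellet lysed in water, preincubated at 37 °C to remove endogenous serotonin, then resuspended in Tris with 2 mM MgCl2. Nonspecific binding: 10 μM 5-HT. Filtration, γ counting, Ki by LIGAND fit.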

[5] = biological target: T2, Sigma non-opioid intracellular receptor 1; test: tested for the inhibitory activity against sigma receptor rat cerebellar; outline: as §1

T1 sequence (P14416 whole entry): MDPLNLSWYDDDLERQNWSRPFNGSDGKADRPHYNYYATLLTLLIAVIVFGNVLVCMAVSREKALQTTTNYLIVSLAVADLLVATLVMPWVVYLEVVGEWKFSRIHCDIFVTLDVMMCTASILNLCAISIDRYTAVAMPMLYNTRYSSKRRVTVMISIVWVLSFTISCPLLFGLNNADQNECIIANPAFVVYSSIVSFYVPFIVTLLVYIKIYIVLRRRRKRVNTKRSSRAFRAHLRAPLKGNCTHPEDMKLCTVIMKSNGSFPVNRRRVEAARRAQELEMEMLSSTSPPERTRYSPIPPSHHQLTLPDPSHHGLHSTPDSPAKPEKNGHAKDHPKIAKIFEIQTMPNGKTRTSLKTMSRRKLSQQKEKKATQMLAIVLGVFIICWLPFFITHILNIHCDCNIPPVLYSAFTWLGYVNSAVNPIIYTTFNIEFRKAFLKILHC

Row | Structure (SMILES) | Ki (D(2) dopamine receptor [1]) [nM] | Ki (D(2) dopamine receptor [2]) [nM] | Ki [3] [nM] | Ki (D(3) dopamine receptor) [nM] | Ki [4] [nM] | Ki [5] [nM]
1 | CCCN(C/C=C/I)C1CCc2ccc(O)cc2C1 (centres undefined) | 265 | 6.6 | 3.2 | – | – | –
2 | CCCN(C/C=C/I)C1COc2c(O)cccc2C1 (centres undefined) | > 5000 | – | 492 | 31.4 | 1270 | –
3 | CCCN(C/C=C/I)C1COc2ccc(O)cc2C1 (centres undefined) | 784 | – | > 10000 | 6.69 | 619 | –
4 | CCCN(C/C=C/I)C1CCc2c(O)cccc2C1 (centres undefined) | 324 | 3.6 | 1240 | 0.99 | 47.9 | –
5 | CCCN(CCC)C1CCc2ccc(O)cc2C1 (centres undefined) | – | – | 23.2 | – | – | –
6 | Oc1ccc2c(c1)CC(NC/C=C/I)CC2 (centres undefined) | – | – | – | 30.2 | – | 1.68
7 | CCCN(C/C=C/I)C1CCc2cc(O)ccc2C1 (centres undefined) | 547 | 9.7 | 28.4 | 2.2 | 297 | –
